Laboratory results as given in PMC5836871 (Journal of Clinical Pharmacology, 2017).
Several values for one entry are separate records, joined by “and”; a condition that tells them apart may be missing. Equal entries are not always repeated. Where two headings read alike, the source gives them in different places. Marks after values point to notes of the source that are not given here.

How the values were obtained:
[1] = format: in vivo, human; details: for AUC0–∞ of metabolite, gMean (gCV%) / Cmax of metabolite, gMean (gCV%) / t1/2, gMean (gCV%) / fe0–72 (fraction excreted unchanged in urine), gMean (gCV%): single oral nintedanib 100 mg
In short: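 Single oral 100 mg dose of test compound as soft-gelatin capsule, fed. Adults 18–79 y, BMI 18.5–34 kg/m2: Child-Pugh A (score 5–6) or B (7–9) hepatic impairment, plus matched healthy controls. Plasma sampled to day 8 for parent and metabolites. AUC0–∞, Cmax and AUC0–tz compared by log-scale ANOVA (hepatic status fixed, matched pair random); other parameters descriptive.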

[2] = format: in vitro ADME, human; details: for Protein-bound fraction, mean ± SD: plasma spiked with 100 ng/mL 14C-labeled compound
In short: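 Predose plasma from Child-Pugh A, Child-Pugh B and matched healthy subjects was spiked ex vivo with 100 ng/mL [14C]-labelled test compound or its [14C]-labelled metabolite. Binding was measured in vitro by equilibrium dialysis, with radioactivity quantified by liquid scintillation counting. The protein-bound fraction is reported as the group mean ± SD.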

P‐glycoprotein = details: cited from earlier work
[3] = cited from earlier work
[4] = ref BI, data on file, cited from earlier work
Safety and tolerability = format: in vivo, human
In short: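 Open-label, parallel-group, matched-group phase 1 study in adults aged 18–79 with BMI 18.5–34 kg/m2 (Child-Pugh A, Child-Pugh B, and healthy subjects matched by age, weight, race, smoking and sex). Each subject took one oral soft-gelatin capsule with 240 mL water, fed. AEs were recorded from dosing to the end of the 28-day follow-up and coded by MedDRA v17.1. Relatedness was judged by the investigator.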

[5] = Child-Pugh A subjects vs healthy subjects
[6] = Child-Pugh A, Child-Pugh B, healthy subjects
[7] = Child-Pugh B subjects vs healthy subjects
[8] = Child-Pugh A matched healthy subjects (n = 8)
[9] = Child-Pugh B matched healthy subjects (n = 8)
[10] = Child-Pugh A vs matched healthy subjects
[11] = Child-Pugh B vs matched healthy subjects
[12] = single 100 mg dose, Child-Pugh A (n = 8)
[13] = single 100 mg dose, Child-Pugh B (n = 8)
[14] = single 100 mg dose, Healthy (n = 17)

CN1CCN(CC(=O)N(C)c2ccc(N/C(=C3\C(=O)Nc4cc(C(=O)O[C@@H]5O[C@H](C(=O)O)[C@@H](O)[C@H](O)[C@H]5O)ccc43)c3ccccc3)cc2)CC1 [BIBF 1202 glucuronide]
AUC0–∞, fold higher than in healthy subjects [1, 5]: ~1.5 fold
Cmax, comparison across groups [1, 6]: comparable across groups
AUC0–∞, fold higher than in healthy subjects [1, 7]: ~3.5 fold
AUC0–∞ of metabolite, gMean (gCV%) ([1]; Child-Pugh A (n = 8)): 1040 (95.9) ng∙h/mL
Cmax of metabolite, gMean (gCV%) ([1]; Child-Pugh A (n = 8)): 15.1 (113) ng/mL
t1/2, gMean (gCV%) ([1]; Child-Pugh A (n = 8)): 41.1 (45.5) h
AUC0–∞ of metabolite, gMean (gCV%) [1, 8]: 657 (66.8) ng∙h/mL
Cmax of metabolite, gMean (gCV%) [1, 8]: 11.4 (62.0) ng/mL
t1/2, gMean (gCV%) [1, 8]: 31.9 (34.1) h
AUC0–∞ of metabolite, gMean (gCV%) ([1]; Child-Pugh B (n = 8)): 2650 (285) ng∙h/mL
Cmax of metabolite, gMean (gCV%) ([1]; Child-Pugh B (n = 8)): 19.6 (201) ng/mL
t1/2, gMean (gCV%) ([1]; Child-Pugh B (n = 8)): 57.4 (114) h
AUC0–∞ of metabolite, gMean (gCV%) [1, 9]: 761 (69.1) ng∙h/mL
Cmax of metabolite, gMean (gCV%) [1, 9]: 12.7 (76.2) ng/mL
t1/2, gMean (gCV%) [1, 9]: 28.3 (21.9) h

CN1CCN(CC(=O)N(C)c2ccc(N/C(=C3\C(=O)Nc4cc(C(=O)O)ccc43)c3ccccc3)cc2)CC1 [BIBF 1202]
Exposure, fold higher than in healthy subjects [1, 5]: ~2 fold
AUC0–∞, fold higher than in healthy subjects [1, 7]: ~17 fold
Cmax, fold higher than in healthy subjects [1, 7]: 9 fold
AUC0–∞ of metabolite, gMean (gCV%) ([1]; Child-Pugh A (n = 8)): 216 (81.8) ng∙h/mL
Cmax of metabolite, gMean (gCV%) ([1]; Child-Pugh A (n = 8)): 17.4 (47.1) ng/mL
t1/2, gMean (gCV%) ([1]; Child-Pugh A (n = 8)): 39.1 (53.8) h
AUC0–∞ of metabolite, gMean (gCV%) [1, 8]: 86.8 (48.8) ng∙h/mL
Cmax of metabolite, gMean (gCV%) [1, 8]: 7.55 (56.2) ng/mL
t1/2, gMean (gCV%) [1, 8]: 24.7 (65.1) h
AUC0–∞ of metabolite, gMean (gCV%) ([1]; Child-Pugh B (n = 8)): 1190 (86.4) ng∙h/mL
Cmax of metabolite, gMean (gCV%) ([1]; Child-Pugh B (n = 8)): 60.7 (75.2) ng/mL
t1/2, gMean (gCV%) ([1]; Child-Pugh B (n = 8)): 46.9 (16.6) h
AUC0–∞ of metabolite, gMean (gCV%) [1, 9]: 70.4 (38.7) ng∙h/mL
Cmax of metabolite, gMean (gCV%) [1, 9]: 6.47 (57.5) ng/mL
t1/2, gMean (gCV%) [1, 9]: 23.6 (50.1) h
Protein-bound fraction, mean ± SD ([2]; Child-Pugh A (n = 8)): 81.2 ± 3.6%
Protein-bound fraction, mean ± SD ([2]; Child-Pugh B (n = 8)): 82.4 ± 5.5%
Protein-bound fraction, mean ± SD ([2]; Healthy (n = 17)): 85.0 ± 3.0%

COC(=O)c1ccc2c(c1)NC(=O)/C2=C(\Nc1ccc(N(C)C(=O)CN2CCN(C)CC2)cc1)c1ccccc1 [Nintedanib]
P-glycoprotein substrate (P‐glycoprotein): substrate of P‐glycoprotein
Time of absorption (delay by food) ([3]; after food intake): ~4 h
Terminal half-life [3]: 10 to 15 h
Time of absorption (delay by food) ([3]; fasted conditions): approximately 2 hours
Exposure increase when administered after food intake ([3]; fed vs fasted): approximately 20%
Total body clearance ([3]; healthy subjects): 1390 mL/min
Elimination through biliary/fecal excretion ([3]; in vivo): > 90%
Absolute bioavailability ([3]; nintedanib 100 mg in healthy volunteers): approximately 5%
Time to steady state ([3]; of dosing): ≤ 7 days
Time to maximum plasma concentration ([3]; oral administration): 2 to 4 h
Exposure, fold higher than in healthy subjects [1, 5]: ~2 fold
AUC0–tz, adjusted gMean ratio [1, 10]: 216.8%
AUC0–∞, adjusted gMean ratio [1, 10]: 215.4%
Cmax, adjusted gMean ratio [1, 10]: 221.8%
Renal clearance, comparison across groups [1, 6]: comparable across groups
Exposure, fold higher than in healthy subjects [1, 7]: ~8 fold
AUC0–tz, adjusted gMean ratio [1, 11]: 870.7%
AUC0–∞, adjusted gMean ratio [1, 11]: 867.1%
Cmax, adjusted gMean ratio [1, 11]: 761.0%
Time at which Cmax was reached, range ([1]; individual range across all groups): 1 to 8 h
Median time at which Cmax was reached ([1]; medians across Child-Pugh A, Child-Pugh B and healthy subjects): 3 to 4 h
fe0–72 (fraction excreted unchanged in urine), gMean (gCV%) ([1]; Child-Pugh A (n = 8)): 0.204 (96.2) %
fe0–72 (fraction excreted unchanged in urine), gMean (gCV%) [1, 8]: 0.102 (37.9) %
fe0–72 (fraction excreted unchanged in urine), gMean (gCV%) ([1]; Child-Pugh B (n = 7)): 0.543 (31.7)^b %
fe0–72 (fraction excreted unchanged in urine), gMean (gCV%) [1, 9]: 0.0945 (28.7) %
Time to maximum plasma concentrations ([4]; Asian (n = 39) and European (n = 32) patients with impaired hepatic function and advanced HCC): 2 to 3 h
Exposure, fold higher in group II compared with group I ([4]; group II: ALT or AST >2 to ≤5 × ULN or Child-Pugh score 7, group I: ALT and AST ≤ 2 × ULN and Child-Pugh score 5–6): ~2 fold
Severe or serious AEs (Safety and tolerability; all groups, single 100 mg dose): No severe or serious AEs were reported
Tolerability (Safety and tolerability; all groups, single dose of 100 mg): well tolerated
Diarrhea (Safety and tolerability; [12]): 0 n (%)
Headache (Safety and tolerability; [12]): 0 n (%)
Nausea (Safety and tolerability; [12]): 0 n (%)
Pruritus (Safety and tolerability; [12]): 0 n (%)
Skin irritation (Safety and tolerability; [12]): 0 n (%)
Vomiting (Safety and tolerability; [12]): 0 n (%)
Diarrhea (Safety and tolerability; [13]): 1 (12.5) n (%)
Headache (Safety and tolerability; [13]): 0 n (%)
Nausea (Safety and tolerability; [13]): 1 (12.5) n (%)
Pruritus (Safety and tolerability; [13]): 1 (12.5) n (%)
Skin irritation (Safety and tolerability; [13]): 1 (12.5) n (%)
Subjects with any AE (Safety and tolerability; [13]): 3 n (%) and 3 (37.5) n (%)
Vomiting (Safety and tolerability; [13]): 0 n (%)
Diarrhea (Safety and tolerability; [14]): 0 n (%)
Headache (Safety and tolerability; [14]): 1 (5.9) n (%)
Nausea (Safety and tolerability; [14]): 2 (11.8) n (%)
Pruritus (Safety and tolerability; [14]): 0 n (%)
Skin irritation (Safety and tolerability; [14]): 0 n (%)
Subjects with any AE (Safety and tolerability; [14]): 3 n (%) and 3 (17.6) n (%)
Vomiting (Safety and tolerability; [14]): 1 (5.9) n (%)
Protein-bound fraction ([2]; across the groups): > 99%
